Results as given in ChEMBL document CHEMBL2062417, “Biotinylated quercetin as an intrinsic photoaffinity proteomics probe for the identification of quercetin target proteins” (Bioorg Med Chem, 2011).
The source made the active and inactive calls. The rule behind the calls is not given here.

How the values were obtained:
[1] = biological target: ATP synthase F(1) complex subunit beta, mitochondrial (Homo sapiens) (UniProt P06576); assay: Binding affinity to ATP5B in human Jurkat cells at 150 uM followed by UV irradiation for 30 mins with Wood's glass filtered medium pressure mercury arc light after cell lysis measured after denaturing wash by SDS-PAGE based pull down assay
Outline: (§1)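 Jurkat cells were grown in RPMI with 10% FBS (about 15×10^6 cells) and treated 2 h with 150 μM BioQ in 3% aqueous DMSO. They were heat-shocked at 43 °C for 30 min, recovered 1 h at 37 °C, and UV-irradiated (320–400 nm, peak 365 nm, 30 min, 4 °C) before or after sonication lysis. Streptavidin-agarose capture ran 1 h. Beads were washed ≥3× with lysis buffer or 2% SDS Tris pH 7.4, boiled, run on 12% SDS-PAGE and silver-stained.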

[2] = biological target: Actin, cytoplasmic 1 (Homo sapiens) (UniProt P60709); assay: Binding affinity to ACTB in human Jurkat cells at 150 uM followed by UV irradiation for 30 mins with Wood's glass filtered medium pressure mercury arc light prior to cell lysis measured after denaturing wash by SDS-PAGE based pull down assay; outline: as §1
[3] = biological target: ATP synthase F(1) complex subunit alpha, mitochondrial (Homo sapiens) (UniProt P25705); assay: Binding affinity to ATP5A1 in human Jurkat cells at 150 uM followed by UV irradiation for 30 mins with Wood's glass filtered medium pressure mercury arc light prior to cell lysis measured after denaturing wash by SDS-PAGE based pull down assay; outline: as §1
[4] = biological target: ATP synthase F(1) complex subunit alpha, mitochondrial (Homo sapiens) (UniProt P25705); assay: Binding affinity to ATP5A1 in human Jurkat cells at 150 uM followed by UV irradiation for 30 mins with Wood's glass filtered medium pressure mercury arc light after cell lysis measured after denaturing wash by SDS-PAGE based pull down assay; outline: as §1
[5] = biological target: RuvB-like 2 (Homo sapiens) (UniProt Q9Y230); assay: Binding affinity to RUVBL2 in human Jurkat cells at 150 uM followed by UV irradiation for 30 mins with Wood's glass filtered medium pressure mercury arc light prior to cell lysis measured after denaturing wash by SDS-PAGE based pull down assay; outline: as §1
[6] = biological target: Heat shock-related 70 kDa protein 2 (Homo sapiens) (UniProt P54652); assay: Binding affinity to HSPA2 in human Jurkat cells at 150 uM followed by UV irradiation for 30 mins with Wood's glass filtered medium pressure mercury arc light prior to cell lysis measured after denaturing wash by LC-MS/MS based pull down assay
Outline: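 Silver-stained bands from cells irradiated before lysis were excised, destained, reduced with 10 mM DTT, alkylated with 50 mM iodoacetamide and digested with trypsin overnight. Peptides were extracted in 1% TFA/50% acetonitrile. Nano-C18 LC used a 2–50% acetonitrile gradient with 0.1% formic acid over 50 min at 260 nL/min, followed by MS/MS identification.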

[7] = biological target: Heat shock protein HSP 90-alpha (Homo sapiens) (UniProt P07900); assay: Binding affinity to HSP90AA1 in human Jurkat cells at 150 uM followed by UV irradiation for 30 mins with Wood's glass filtered medium pressure mercury arc light after cell lysis measured after denaturing wash by SDS-PAGE based pull down assay; outline: as §1
[8] = tested on: Jurkat; assay: Binding affinity to quercetin binding protein in human Jurkat cells at 150 uM after 30 mins followed by denaturing wash by SDS-PAGE based pull down assay in presence of heat shock; type: cell-based
[9] = tested on: Jurkat; assay: Binding affinity to quercetin binding protein in human Jurkat cells at 150 uM followed by UV irradiation for 30 mins with Wood's glass filtered medium pressure mercury arc light after cell lysis measured after denaturing wash by Western blotting based pull down assay in presence of heat shock
Outline: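 Streptavidin pull-downs from heat-shocked, BioQ-treated (150 μM), UV-irradiated Jurkat cells received a 2% SDS wash. Proteins were transferred from SDS gels to nitrocellulose and blocked overnight in 3% BSA at 4 °C. Blots were probed 1 h with HRP-conjugated anti-biotin antibody and developed with 4-chloro-1-naphthol/0.01% H2O2, with no-UV and no-probe controls.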

[10] = biological target: T1, Ubiquitin-like modifier-activating enzyme 1 (Homo sapiens) (UniProt P22314); assay: Binding affinity to UBA1 in human Jurkat cells at 150 uM followed by UV irradiation for 30 mins with Wood's glass filtered medium pressure mercury arc light after cell lysis measured after denaturing wash by SDS-PAGE based pull down assay; outline: as §1
T1 sequence (whole entry): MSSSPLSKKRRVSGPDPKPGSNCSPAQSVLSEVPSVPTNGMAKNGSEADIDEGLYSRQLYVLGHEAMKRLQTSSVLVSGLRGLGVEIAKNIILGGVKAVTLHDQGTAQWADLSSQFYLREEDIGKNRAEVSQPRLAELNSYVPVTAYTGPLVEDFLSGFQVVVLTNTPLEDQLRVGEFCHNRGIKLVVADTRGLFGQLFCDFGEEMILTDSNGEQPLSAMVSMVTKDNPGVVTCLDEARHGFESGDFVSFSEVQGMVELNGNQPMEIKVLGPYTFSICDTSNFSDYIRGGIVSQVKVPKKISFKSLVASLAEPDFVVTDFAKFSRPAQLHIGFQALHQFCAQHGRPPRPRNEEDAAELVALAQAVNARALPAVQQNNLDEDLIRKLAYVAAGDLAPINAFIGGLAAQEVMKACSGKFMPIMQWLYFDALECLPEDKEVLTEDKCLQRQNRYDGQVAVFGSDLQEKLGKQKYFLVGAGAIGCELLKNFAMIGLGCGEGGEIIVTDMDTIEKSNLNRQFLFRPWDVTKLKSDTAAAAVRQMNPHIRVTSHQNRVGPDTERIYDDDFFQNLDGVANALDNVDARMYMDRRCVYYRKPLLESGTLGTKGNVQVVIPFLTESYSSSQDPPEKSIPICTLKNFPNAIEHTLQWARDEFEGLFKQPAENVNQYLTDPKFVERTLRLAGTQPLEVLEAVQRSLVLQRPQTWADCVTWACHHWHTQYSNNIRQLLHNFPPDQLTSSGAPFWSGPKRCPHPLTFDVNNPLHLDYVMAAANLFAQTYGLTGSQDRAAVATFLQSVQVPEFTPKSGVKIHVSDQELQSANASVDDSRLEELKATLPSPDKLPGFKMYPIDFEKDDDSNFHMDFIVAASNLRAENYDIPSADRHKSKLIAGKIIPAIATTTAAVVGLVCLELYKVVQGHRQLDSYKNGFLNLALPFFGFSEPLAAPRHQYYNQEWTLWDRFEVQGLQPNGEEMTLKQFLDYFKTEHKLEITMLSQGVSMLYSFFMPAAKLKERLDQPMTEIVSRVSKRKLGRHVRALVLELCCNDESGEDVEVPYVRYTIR

Sequence of ATP synthase F(1) complex subunit alpha, mitochondrial (Homo sapiens) (P25705 whole entry, one chain of several): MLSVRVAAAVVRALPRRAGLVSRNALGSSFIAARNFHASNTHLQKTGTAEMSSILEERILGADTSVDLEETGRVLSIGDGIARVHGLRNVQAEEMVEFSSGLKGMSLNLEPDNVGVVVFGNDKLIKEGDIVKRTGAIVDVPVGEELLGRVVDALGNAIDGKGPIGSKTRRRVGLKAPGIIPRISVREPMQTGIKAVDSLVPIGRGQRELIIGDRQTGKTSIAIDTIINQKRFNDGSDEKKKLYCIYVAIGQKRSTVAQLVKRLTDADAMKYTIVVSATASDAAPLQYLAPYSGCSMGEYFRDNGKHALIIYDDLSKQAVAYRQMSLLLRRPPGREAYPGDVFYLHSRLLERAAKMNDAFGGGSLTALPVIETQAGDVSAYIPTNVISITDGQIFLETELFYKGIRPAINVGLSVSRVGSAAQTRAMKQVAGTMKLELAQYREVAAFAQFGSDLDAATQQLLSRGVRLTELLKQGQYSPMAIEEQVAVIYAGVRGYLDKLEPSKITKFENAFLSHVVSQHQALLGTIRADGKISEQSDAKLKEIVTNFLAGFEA
Sequence of ATP synthase F(1) complex subunit beta, mitochondrial (Homo sapiens) (P06576 whole entry, one chain of several): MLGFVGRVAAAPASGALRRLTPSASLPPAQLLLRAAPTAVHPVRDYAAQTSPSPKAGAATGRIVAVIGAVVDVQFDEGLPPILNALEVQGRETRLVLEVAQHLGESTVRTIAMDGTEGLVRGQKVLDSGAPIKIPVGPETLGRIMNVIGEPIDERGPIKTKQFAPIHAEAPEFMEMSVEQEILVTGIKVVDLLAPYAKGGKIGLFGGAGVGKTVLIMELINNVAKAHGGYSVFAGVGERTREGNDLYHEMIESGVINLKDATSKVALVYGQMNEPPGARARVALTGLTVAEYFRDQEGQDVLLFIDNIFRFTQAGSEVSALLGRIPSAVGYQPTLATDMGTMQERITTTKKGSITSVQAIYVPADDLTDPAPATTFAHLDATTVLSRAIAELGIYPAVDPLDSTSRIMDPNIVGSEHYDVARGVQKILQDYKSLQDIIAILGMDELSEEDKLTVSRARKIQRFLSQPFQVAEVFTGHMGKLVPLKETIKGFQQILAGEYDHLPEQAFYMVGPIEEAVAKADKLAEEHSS
Sequence of Heat shock-related 70 kDa protein 2 (Homo sapiens) (P54652 whole entry): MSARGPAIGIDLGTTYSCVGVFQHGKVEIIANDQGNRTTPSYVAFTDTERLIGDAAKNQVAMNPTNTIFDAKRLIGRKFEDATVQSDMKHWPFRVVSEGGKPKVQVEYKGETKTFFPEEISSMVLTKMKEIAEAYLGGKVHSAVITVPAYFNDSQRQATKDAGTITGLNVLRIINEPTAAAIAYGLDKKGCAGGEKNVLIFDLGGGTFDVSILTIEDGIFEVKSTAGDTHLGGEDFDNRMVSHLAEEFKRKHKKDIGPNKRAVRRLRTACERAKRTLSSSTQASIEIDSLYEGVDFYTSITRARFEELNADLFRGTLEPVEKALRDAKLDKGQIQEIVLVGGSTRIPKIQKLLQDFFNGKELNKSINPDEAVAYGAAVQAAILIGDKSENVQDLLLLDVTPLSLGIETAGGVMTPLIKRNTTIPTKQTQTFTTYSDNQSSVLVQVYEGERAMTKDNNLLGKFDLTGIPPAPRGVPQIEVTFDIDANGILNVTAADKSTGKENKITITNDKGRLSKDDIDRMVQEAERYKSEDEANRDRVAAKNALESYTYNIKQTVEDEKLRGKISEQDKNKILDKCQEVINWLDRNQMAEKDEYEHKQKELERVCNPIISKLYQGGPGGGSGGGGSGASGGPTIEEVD
Sequence of RuvB-like 2 (Homo sapiens) (Q9Y230 whole entry): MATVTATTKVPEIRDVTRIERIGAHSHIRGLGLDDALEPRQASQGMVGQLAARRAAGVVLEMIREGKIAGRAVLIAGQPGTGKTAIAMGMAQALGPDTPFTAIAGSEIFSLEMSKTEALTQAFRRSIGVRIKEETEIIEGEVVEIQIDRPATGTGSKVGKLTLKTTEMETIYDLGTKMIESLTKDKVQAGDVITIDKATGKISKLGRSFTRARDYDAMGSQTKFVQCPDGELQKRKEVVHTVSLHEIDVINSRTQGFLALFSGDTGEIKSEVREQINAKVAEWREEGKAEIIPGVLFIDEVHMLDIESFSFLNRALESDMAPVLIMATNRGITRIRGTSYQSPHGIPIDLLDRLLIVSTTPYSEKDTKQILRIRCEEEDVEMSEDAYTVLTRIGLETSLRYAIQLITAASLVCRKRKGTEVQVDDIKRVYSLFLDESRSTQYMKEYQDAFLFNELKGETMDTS

Activity [1]: Active
Activity [2]: Active
Activity [3]: Active
Activity [4]: Active
Activity [5]: Active
Activity [6]: Active
Activity [7]: Active
Activity [10]: Active
SMILES: O=C(CCCC[C@@H]1SC[C@@H]2NC(=O)N[C@@H]21)NCCOCCOCCNC(=O)COc1cc(O)c2c(=O)c(O)c(-c3ccc(O)c(O)c3)oc2c1
Activity [8]: Active
Activity [9]: Active
